Compound activity from PubChem BioAssay.
Most compounds without a hit are left out; they make up all but 4.1% or so of the library.
DTT redox prof – compounds producing H2O2 with reducing agent – biochemical, NIH compound library profiling, artefact control for MLSCN library redox annotation, primary screen | DTT-dependent redox cycling H2O2, phenol red/HRP absorbance; 100% = 100 µM peroxide control, 0% = buffer | actives 0.03% (n = 200,000) | activation, % at 10 µM | AID 878;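 active = activation of at least 50% relative to the plate's high and low controls in the primary single-dose screen; inactive = activation below 50%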;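 note: compound incubated with DTT at 0.8 mM final as the reducing agent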
Autophagy HCS – modulators of autophagy; MEF GFP-LC3 puncta imaging; test concentration mostly 10 µM; calls only at 10 µM (by protocol); actives 0.98% (n = 190,000); AID 463193;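 active = percentage of spot-positive cells more than 3 SD above its plate mean, without a fluorescence outlier flag or 80% toxicity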;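 note: spot-positive cell cutoff set from DMSO-treated cells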
ROMK primary – modulators of human ROMK potassium channel | actives 2% (n = 130,000) | Tet-inducible ROMK, thallium flux fluorescence; actives lie on both sides | P48048 | B-score at 10 µM;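 active = signal ratio slope over the read window, or its plate-corrected B-score, at least 3 SD from the plate mean, either direction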;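 note: B-score of the F/F0 ratio slope over 7 to 12 s after thallium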
Target sequence (P48048 whole entry, looked up): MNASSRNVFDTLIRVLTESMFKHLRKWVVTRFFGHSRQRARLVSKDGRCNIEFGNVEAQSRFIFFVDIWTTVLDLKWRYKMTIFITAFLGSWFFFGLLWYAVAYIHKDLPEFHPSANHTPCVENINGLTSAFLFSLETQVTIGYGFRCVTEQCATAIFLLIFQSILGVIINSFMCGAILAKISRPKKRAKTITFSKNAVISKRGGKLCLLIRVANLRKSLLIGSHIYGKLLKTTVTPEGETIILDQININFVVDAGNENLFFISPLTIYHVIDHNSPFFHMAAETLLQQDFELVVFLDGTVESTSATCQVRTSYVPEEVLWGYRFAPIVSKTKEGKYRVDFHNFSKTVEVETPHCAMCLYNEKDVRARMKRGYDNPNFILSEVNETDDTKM
Cl transport mod – modulates chloride dependent transport by human KCC2 | KCC2 cells, thallium flux FluoZin-2 fluorescence | B-score of Tl+ flux slope (higher = more flux/activation; lower = inhibition) at 10 µM | actives 2.2% (n = 190,000);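 active = thallium flux slope and its plate-corrected score both differing from the plate sample mean at a set confidence after two filtering rounds, in either direction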;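 note: slope of fluorescence scaled to starting intensity during 10 to 20 s after thallium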
Dynein transport – blocks dynein driven cargo transport along microtubules; 3617.4 mouse cells, GR-EGFP nuclear translocation imaging; test concentration mostly 20 µM; stimulated with dexamethasone, 1 µM; active compounds read low; z-score, hits read low; actives 0.47% (n = 220,000);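 active = plate z-score of nuclear minus cytoplasmic receptor signal below a set negative limit, without overly bright fluorescence or cell loss, cut at about -3.5 in these data, passing the limit was not always enough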;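 note: z-score of nuclear minus cytoplasmic ring GR-EGFP intensity difference per well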
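Buffer or medium: tet-free, stripped-serum medium; Also added: dexamethasone, 1.0 µM final; Technique: high-content fluorescence imaging after fixation; Times: 48 h induction, 1 h compound, 30 min dex at 37 °C; Read-out: per-cell GR-EGFP intensity, nucleus versus surrounding cytoplasmic ring, well-averaged.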
The depositor's hits bear a star; i = inactive; . = no result given; + = active, no number.

SMILES	DTT redox prof	Autophagy HCS	ROMK primary	Cl transport mod	Dynein transport
Cc1cc(C)n(-c2nc3ccccc3s2)n1	-0.6	i	2.04	-0.352	-0.127
CCCc1cc(C(=O)Nc2cccc(Cl)c2)no1	0.0	i	.	-0.968	0.106
NNC(=O)CSc1cccc2cccnc12	0.2	i	0.535	0	-0.233
COC(=O)c1sc(NC(=S)NC(=O)c2ccccc2)nc1C	0.3	i	.	35.3*	0.653
O=C(O)CSc1ncnc2sc(-c3ccccc3)cc12	-1.2	i	-0.349	2.88	-1.67
O=C(NC(=S)Nc1ccc(Br)cn1)c1cccnc1	.	.	.	2.64	0.343
Cc1ccccc1NC(=S)c1nc2ccccc2[nH]1	-0.6	i	0.427	45.8*	1.07
O=C(CCS(=O)(=O)c1ccc(Cl)cc1)Nc1ccc(N2CCOCC2)cc1	.	.	.	-0.281	-0.393
CCOC(=O)C(C(=O)OCC)C1CCS(=O)(=O)C1 (stereo unspecified)	-0.3	+	.	.	-0.115
CC(C)(C)C(=O)NC(=S)NNC(=O)c1ccc(-c2ccccc2)cc1	-0.5	i	6.09*	86.6*	0.302
Cc1ccc(CNC(=O)CNC(=S)N(Cc2ccccc2)Cc2ccccc2F)cc1	-2.6	+	-2.01	-3.02	0.416
Cc1cccc2sc(NC(=O)C3CCCN(S(=O)(=O)c4cccc5nonc45)C3)nc12 (stereo unspecified)	2.6	+	.	.	3.77
CCn1c(=O)cc(SCC(=O)NCCCN2CCN(c3ccccc3F)CC2)c2ccccc21	0.6	+	.	-0.925	0.336
CCCCSc1nc2c(cnn2-c2ccc(C)c(C)c2)c(=O)[nH]1	0.4	+	.	0.734	3.3
Cc1cc([N+](=O)[O-])ccc1-c1ccc(C2Nc3ccccc3C(=O)N2O)o1 (stereo unspecified)	-3.2	i	.	8.36*	0.0179
C=CCCCCCCCCc1nc(=S)[nH][nH]1	0.1	i	1.63	64*	-0.839
N#C/C(=C/c1ccc(Br)o1)C(N)=S	.	.	.	-0.145	-4.14*
Cc1ccc(C(=O)COC(=O)c2cn(-c3ccccc3)nc2-c2ccccc2)cc1[N+](=O)[O-]	-0.3	i	.	1.38	0.682
CC1(C)Cc2nc3sc4c(SCC(=O)NCc5ccccc5)ncnc4c3cc2CO1	0.3	+	0.712	.	-0.0125
CCOC(=O)N1CCN(CC(=O)Nc2sccc2C#N)CC1	0.0	i	0.00586	0.154	0.68
O=C(c1cc(C(=O)N2CCOCC2)c2nc3ccccc3n2c1)c1cc(Cl)cc(Cl)c1O	.	.	.	-1.72	1.96
O=C(NC(=S)Nc1ccccc1N1CCOCC1)c1cccs1	0.2	i	0.236	38.9*	0.277
COc1ccc(-c2noc(CCC(=O)NCCCN3CCC(Cc4ccccc4)CC3)n2)cc1	2.9	+	.	-0.064	7.42
O=C(N/N=C1/CC2C=CCC12)c1ccco1 (stereo unspecified)	-0.8	i	-0.0251	-0.284	1.02
COc1ccc(C(=O)/C=C/c2ccc(OC)c(O)c2)c(F)c1	1.2	i	.	-0.843	0.0343
SMILES	DTT redox prof	Autophagy HCS	ROMK primary	Cl transport mod	Dynein transport
Cc1csc2ncc(C(=O)N3CCc4ccccc43)c(=O)n12	0.2	.	.	-2.85*	0.608
CC(=O)C1=C(C)NC(=O)NC1c1ccc(Cl)cc1 (stereo unspecified)	-1.1	i	0.115	.	-0.0461
CSc1nnc(CCCCCCCCc2nnc(SC)o2)o1	.	.	.	.	0.411
CCCCCc1cc(=O)[nH]c(=S)[nH]1	.	.	.	-1.16	0.296
Cc1cccc(OCCCCCNCCO)c1	-1.4	i	-0.00354	.	0.0884
Cc1cc(/C=C2\SC(=S)NC2=O)c(C)n1-c1ccc(O)cc1	.	.	-4.4*	-5.5*	-0.879
CCCCN(CCCC)C(=S)NC(=O)c1ccccc1Cl	0.1	i	2.75*	64.8*	-0.0588
Nc1cc(-c2cccc(Br)c2)nn1Cc1ccccc1	-0.5	+	-1.03	-2	1.6
COc1ccc(-c2c3c([nH]c(=S)c2C#N)CCC3)cc1	-3.0	i	0.793	5.02*	-1.48
Cc1sc2nc(C(C)C)nc(SCC(=O)NCc3ccco3)c2c1C	1.1	i	.	33.3*	1.42
O=C(Nc1ccc2c(c1)CCC2)c1cnn2c1NC(c1ccco1)CC2C(F)(F)F (stereo unspecified)	1.7	+	-0.377	-0.296	-0.258
O=[N+]([O-])c1cccc(/C=N/Nc2nc(NCc3ccccc3)nc(N3CCOCC3)n2)c1O	-0.2	i	-0.53	-1.64	-1.16
